In ChEMBL document CHEMBL1143723, “Antiproliferative cardenolides of an Elaeodendron sp. from the Madagascar rain forest(1)” (J Nat Prod, 2007) one finds IC50 data, which are given here for 6 molecules.

Molecules are shown by their SMILES.

Common to all, as to type: functional, cell-based
One assay has as its system A2780. Briefly: Antiproliferative activity against human A2780 cells.
A further assay concerns U-937. Briefly: Antiproliferative activity against human U937 cells. A digest of the protocol:
(§1)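 Cultured human cancer lines (MDA-MB-435 breast, HT-29 colon, H522-T1 non-small cell, U937 histiocytic lymphoma) were exposed to compound, and growth was read by luminescence. The method follows an earlier report, with luminescence measured on a multilabel reader.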

Assay [1] is described as follows: Antiproliferative activity against human H522T1 cells. The note with it: H522-T1. Summed up:
as §1

Another assay relates to MDA-MB-435. Put plainly: Antiproliferative activity against human MDA-MB-435 cells. A digest of the protocol:
as §1

A further assay relates to HT-29. Put plainly: Antiproliferative activity against human HT29 cells. Summed up: as §1

`CO[C@H]1CCO[C@H]2O[C@@H]3C=C4CC[C@@H]5[C@H](CC[C@]6(C)[C@@H](C7=CC(=O)OC7)[C@@H](OC(C)=O)C[C@]56O)[C@@]4(C)C[C@H]3O[C@]21O` [ELAEODENDROSIDE F] registered an IC50 in the assay with A2780 of 0.19 µM.

Take `CO[C@@H]1C[C@@H](C)O[C@H]2O[C@@H]3C=C4CC[C@@H]5[C@H](CC[C@]6(C)[C@@H](C7=CC(=O)OC7)[C@@H](OC(C)=O)C[C@]56O)[C@@]4(C)C[C@H]3O[C@]21O` [ELAEODENDROSIDE T]: the 50% inhibitory concentration (IC50) in the assay with U-937 is 0.15 µM; in assay [1], 0.18 µM; with MDA-MB-435 it was 0.37 µM; with A2780 it was 0.085 µM; in the assay on HT-29, 0.18 µM.

Regarding `CO[C@H]1CCO[C@@H](O[C@@H]2C=C3CC[C@@H]4[C@H](CC(=O)[C@]5(C)[C@@H](C6=CC(=O)OC6)CC[C@]45O)[C@@]3(C)C[C@H]2O)[C@H]1O` [ELAEODENDROSIDE U], half-maximal inhibition with A2780 (IC50) required 30 µM.

For the molecule `CO[C@H]1CCO[C@@H](O[C@@H]2C=C3CC[C@@H]4[C@H](CC[C@]5(C)[C@@H](C6=CC(=O)OC6)CC[C@]45O)[C@@]3(C)C[C@H]2O)[C@H]1O`, half-maximal inhibition in the assay with A2780 (IC50) was put at 2.5 µM.

`CO[C@@H]1CCO[C@H]2O[C@@H]3C=C4CC[C@@H]5[C@H](CC[C@]6(C)[C@@H](C7=CC(=O)OC7)[C@@H](OC(C)=O)C[C@]56O)[C@@]4(C)C[C@H]3O[C@]21O` [ELAEODENDROSIDE G] came in with an IC50 in the assay with A2780 of 0.1 µM.

On to `CO[C@H]1CCO[C@H]2O[C@@H]3C=C4CC[C@@H]5[C@H](CC[C@]6(C)[C@@H](C7=CC(=O)OC7)CC[C@]56O)[C@@]4(C)C[C@H]3O[C@]21O` [ELAEODENDROSIDE B], for which the IC50 with U-937 stood at 0.05 µM; in assay [1] it was 0.08 µM; in the assay on MDA-MB-435, 0.15 µM; with A2780 it was 0.019 µM; in the assay with HT-29 it was 0.08 µM.
